From ChEMBL document CHEMBL4257564, “Rational Design, Synthesis, and Pharmacological Characterization of Novel Ghrelin Receptor Inverse Agonists as Potential Treatment against Obesity-Related Metabolic Diseases” (J Med Chem, 2018)

Assays:
[1] = Protein binding in dog plasma at 1 uM after 6 hrs by equilibrium dialysis; assay type: ADME, cell-free, Canis lupus familiaris; conditions: read-out: PPB
Procedure, shortened: (§1)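 Compound spiked at 1.0 µM final (0.5% DMSO) into plasma. Equilibrium dialysis against DPBS pH 7.4 across a 12–14 kD membrane for 6 h at 37 °C, in triplicate. Buffer-only controls used for nonspecific binding. Unbound fraction = acceptor/donor concentration by LC-MS/MS; reported as % bound.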

[2] = Oral bioavailability in rat at 3 mg/kg via gavage by LC-MS/MS analysis; assay type: ADME, organism-based; conditions: in vivo
Procedure, shortened: (§2)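 Rats given 3 mg/kg by oral gavage as a suspension in 2% DMSO/98% of 0.5% CMC. EDTA plasma sampled at 0.25–24 h and analysed by LC-MS/MS. Bioavailability estimated against the 3 mg/kg i.v. arm.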

[3] = Clearance in rat liver microsomes at 0.625 uM preincubated for 5 mins followed by NADPH addition and measured after 60 mins by LC-MS/MS analysis; assay type: ADME, microsome; conditions: read-out: CLH
Procedure, shortened: (§3)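 Liver microsomes (0.625 mg/mL protein) in 50 mM potassium phosphate pH 7.4 with 0.625 µM test item, prewarmed 5 min at 37 °C. Reaction started with NADPH (5 mM solution). Samples taken at 0, 5, 15, 30 and 60 min into cold MeCN with internal standard, analysed by LC-MS/MS. Intrinsic clearance derived by the half-life approach.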

Mus musculus [4] = test: Anti-obesity activity in C57BL/6J mouse assessed as inhibition of anamorelin-induced increase in food intake by measuring cumulative food intake at 10 mg/kg, ip pretreated for 10 mins followed by anamorelin addition and measured after 4 hrs post dose (reference value: 2.09 +/- 0.08 g); assay type: functional
Procedure, shortened: (§4)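 Male C57BL/6J mice (18–22 g at arrival), fed ad libitum. Dosed 10 mg/kg i.p. at t = 0 in 10% DMAC/6% Solutol HS 15/84% PBS, then anamorelin 30 mg/kg p.o. (0.5% CMC) at 10 min. Cumulative food intake recorded at 1, 2, 4, 8 and 24 h; n=6 per group; mean ± SEM; ANOVA with Dunnett test versus vehicle+anamorelin.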

[5] = target: T1, Growth hormone secretagogue receptor type 1 (Homo sapiens, UniProt Q92847); test: Agonist activity at recombinant human GHSR1a expressed in HEK293 cells assessed as induction of intracellular calcium release after 15 mins by FLIPR assay; assay type: functional, cell-based; conditions: hek293
Procedure, shortened: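 HEK293 cells stably expressing human GHSR1a, seeded 24 h before the run, then loaded with calcium dye for 30-60 min at room temperature or 37 °C. DMSO-dissolved compounds were added and intracellular calcium release was monitored by FLIPR fluorescence.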

[6] = target: T1, Growth hormone secretagogue receptor type 1; test: Inverse agonist at recombinant human GHSR1a expressed in HEK293 cells assessed as decrease in IP1 accumulation after 1 hr by IP1-d2-based HTRF assay; assay type: functional, cell-based; conditions: read-out: EC50
Procedure, shortened: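 HEK293 cells stably expressing human GHSR1a were seeded on Matrigel in complete DMEM for 18–22 h at 37 °C, 5% CO2. Compound in stimulation buffer was applied for 1 h at 37 °C. IP1-d2 and Tb-cryptate were then added for 1 h at room temperature, with HTRF read at 620/665 nm. Mean of at least two independent runs in triplicate.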

[7] = Clearance in mouse liver microsomes at 0.625 uM preincubated for 5 mins followed by NADPH addition and measured after 60 mins by LC-MS/MS analysis; assay type: ADME, microsome; conditions: read-out: CLH; procedure, shortened: as §3
Mus musculus [8] = test: Anti-obesity activity in C57BL/6J mouse assessed as inhibition of anamorelin-induced increase in food intake by measuring cumulative food intake at 10 mg/kg, ip pretreated for 10 mins followed by anamorelin addition and measured after 1 hr post dose (reference value: 0.63 +/- 0.04 g); assay type: functional; procedure, shortened: as §4
[9] = Ratio of drug level in brain to plasma of rat at 3 mg/kg, iv after 2 hrs by LC-MS/MS analysis; assay type: ADME, organism-based; conditions: read-out: BPR
Procedure, shortened: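 Rats given 3 mg/kg i.v. Brain collected 2 h post-dose after CO2 euthanasia and homogenized in 5 volumes of PBS pH 7.4. Brain and plasma levels measured by LC-MS/MS; ratio taken from the 2 h concentrations.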

Mus musculus [10] = test: Anti-obesity activity in C57BL/6J mouse assessed as inhibition of anamorelin-induced increase in food intake by measuring cumulative food intake at 30 mg/kg, po pretreated for 10 mins followed by anamorelin addition and measured after 24 hrs post dose (reference value: 8.31 +/- 0.2 g)
MDR1 = test: Apparent permeability across apical to basolateral side in MDCK2 cells expressing human MDR1 at 1 uM after 90 mins in absence of MDR1 inhibitor cyclosporine A by LC-MS/MS analysis; assay type: ADME, cell-based, Canis lupus familiaris, MDCK-II; conditions: dog, MDCK-MDR1
Procedure, shortened: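 MDR1-MDCKII monolayers grown 4 days on transwell inserts, with integrity checked by TEER. Test item at 1 µM in HBSS/10 mM HEPES/25 mM glucose pH 7.4, in duplicate, added to the apical side. Receiver sampled after 90 min at 37 °C and analysed by LC-MS/MS; Papp = (dMr/dt)/(A×C0).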

[11] = Protein binding in human plasma at 1 uM after 6 hrs by equilibrium dialysis; assay type: ADME, cell-free; conditions: read-out: PPB; procedure, shortened: as §1
Mus musculus [12] = test: Anti-obesity activity in C57BL/6J mouse assessed as inhibition of anamorelin-induced increase in food intake by measuring cumulative food intake at 10 mg/kg, ip pretreated for 10 mins followed by anamorelin addition and measured after 24 hrs post dose (reference value: 8.31 +/- 0.2 g); assay type: functional; procedure, shortened: as §4
Mus musculus [13] = test: Anti-obesity activity in C57BL/6J mouse assessed as inhibition of anamorelin-induced increase in food intake by measuring cumulative food intake at 30 mg/kg, po pretreated for 10 mins followed by anamorelin addition and measured after 1 hr post dose (reference value: 0.63 +/- 0.04 g)
Mus musculus [14] = test: Anti-obesity activity in C57BL/6J mouse assessed as inhibition of anamorelin-induced increase in food intake by measuring cumulative food intake at 10 mg/kg, ip pretreated for 10 mins followed by anamorelin addition and measured after 2 hrs post dose (reference value: 1.37 +/- 0.05 g); assay type: functional; procedure, shortened: as §4
[15] = Clearance in dog liver microsomes at 0.625 uM preincubated for 5 mins followed by NADPH addition and measured after 60 mins by LC-MS/MS analysis; assay type: ADME, Canis lupus familiaris, microsome; conditions: read-out: CLH; procedure, shortened: as §3
[16] = Plasma clearance in rat at 3 mg/kg, iv after 24 hrs by LC-MS/MS analysis; assay type: ADME, organism-based
Procedure, shortened: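 Rats given 3 mg/kg i.v. via tail vein, in 2% DMSO/50% of 40% HP-β-CD. EDTA plasma sampled at 0.08–24 h and analysed by LC-MS/MS, calibration range 5-5000 ng/mL.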

[17] = Half life in rat at 3 mg/kg, po via gavage by LC-MS/MS analysis; assay type: ADME, organism-based; conditions: in vivo; procedure, shortened: as §2
Mus musculus [18] = test: Anti-obesity activity in C57BL/6J mouse assessed as inhibition of anamorelin-induced increase in food intake by measuring cumulative food intake at 30 mg/kg, po pretreated for 10 mins followed by anamorelin addition and measured after 8 hrs post dose (reference value: 2.97 +/- 0.09 g)
[19] = Protein binding in mouse plasma at 1 uM after 6 hrs by equilibrium dialysis; assay type: ADME, cell-free; conditions: read-out: PPB (converted); procedure, shortened: as §1

T1 sequence (Q92847 whole entry): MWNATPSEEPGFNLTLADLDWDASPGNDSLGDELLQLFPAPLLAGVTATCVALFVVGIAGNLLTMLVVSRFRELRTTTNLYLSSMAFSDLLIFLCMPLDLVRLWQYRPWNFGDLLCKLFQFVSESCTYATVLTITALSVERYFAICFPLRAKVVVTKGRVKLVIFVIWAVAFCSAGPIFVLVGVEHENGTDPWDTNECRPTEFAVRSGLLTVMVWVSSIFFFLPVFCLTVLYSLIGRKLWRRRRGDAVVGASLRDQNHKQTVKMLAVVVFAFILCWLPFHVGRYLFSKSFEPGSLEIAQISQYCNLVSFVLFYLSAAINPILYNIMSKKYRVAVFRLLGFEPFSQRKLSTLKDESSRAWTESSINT

Cc1cc(-c2ccc3c(c2)CC[C@H]3N2CCC(N(C)C(=O)N[C@@H](C)c3ccc(C#CC4CC4)c(Cl)c3Cl)CC2)ncn1
fraction unbound at 6 h, 1 µM [1]: 0.0001
bioavailability [2]: 27%
microsomal CLint at 0.625 µM [3]: 57.8 µL/min/mg
Activity (Mus musculus [4]): 1.66 g
EC50 [5]: Not Active
EC50 [6]: 0.0294 µM
microsomal CLint at 0.625 µM [7]: < 10 µL/min/mg
Activity (Mus musculus [8]): 0.13 g
Kp at 2 h [9]: 1.86
Activity (Mus musculus [10]): 7.42 g
Papp A→B at 1.5 h, 1 µM (MDR1): 3.9 ×10⁻⁶ cm/s
fraction unbound at 6 h, 1 µM [11]: 0.0001
Activity (Mus musculus [12]): 7.63 g
Activity (Mus musculus [13]): 0.22 g
Activity (Mus musculus [14]): 0.56 g
microsomal CLint at 0.625 µM [15]: 52.2 µL/min/mg
clearance [16]: 15.2 mL/min/kg
half-life [17]: 15.8 h
Activity (Mus musculus [18]): 1.8 g
fraction unbound at 6 h, 1 µM [19]: 0.0002
